Source: ChEMBL document CHEMBL1145129, “Design, synthesis, and anticancer properties of 4,4'-dihydroxybenzophenone-2,4-dinitrophenylhydrazone and analogues” (J Med Chem, 2003)
Values after ≈ are worked out from the molar mass of the structure shown.

Tests used:
[1] = In vitro cytotoxicity in KM 12 SM cell line; assay type: functional; conditions: Homo sapiens, KM12
Method in brief: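 Established lines kept in RPMI-1640 with 10% fetal calf serum and penicillin/streptomycin at 36 °C, 10% CO₂. Cells seeded at 2000–3000 cells/well, hydrazones added at several concentrations after 18 h, and exposed a further 36 h. Viable cells read by MTT absorbance at 570 nm; cytostasis (%) = (1 − A/B)×100 against untreated control.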

MDA-MB-435 = assay: In vitro cytotoxicity in MDA-MB-435 cell line; assay type: functional, cell-based; conditions: Homo sapiens
Method in brief: (§1)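 Established tumor lines kept in RPMI-1640 with 10% fetal calf serum and penicillin/streptomycin at 36 °C, 10% CO₂. Seeded 2000–3000 cells/well; hydrazone-containing medium added after 18 h, then 36 h further culture. Viable cells read by MTT absorbance at 570 nm; cytostasis (%) = (1 − A_treated/A_control) × 100.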

[2] = In vitro cytotoxicity in SN 12 PM6 cell line; assay type: functional, cell-based; conditions: Homo sapiens; method in brief: as §1
[3] = In vitro cytotoxicity in estrogen receptor and progesterone receptor negative Human breast tumor cells; (5+/-2, 0.2+/-0.3); assay type: functional, cell-based
[4] = In vitro cytotoxicity in estrogen receptor negative progesterone receptor positive Human breast tumor cells; (3+/-2, 0.4+/-0.1); assay type: functional, cell-based
[5] = In vitro cytotoxicity in estrogen receptor positive progesterone receptor negative Human breast tumor cells; (>5, 0.5); assay type: functional, cell-based
Colon carcinoma cell = assay: In vitro cytotoxicity in Human colon tumor cells; (>12+/-4, >12+/-5); assay type: functional, cell-based
Homo sapiens [6] = species: Homo sapiens; assay: In vitro cytotoxicity in Human ovary tumor cells; (3+/-3, 4.2+/-4); assay type: functional; conditions: Female gonad
Homo sapiens [7] = species: Homo sapiens; assay: In vitro cytotoxicity in Human lung tumor cells; (5+/-5, 6+/-5); assay type: functional
Melanoma tumor cell line = assay: In vitro cytotoxicity in Human melanoma tumor cells; (5+/-4, >10); assay type: functional, cell-based
[8] = In vitro cytotoxicity in FDCP-1 cell line; conditions: Mus musculus, FDC-P1
[9] = In vitro cytotoxicity in B 16 F10 cell line; conditions: Mus musculus, B16-F10
[10] = system: breast cancer cells (Homo sapiens); assay: In vitro cytotoxicity in estrogen receptor and progesterone receptor positive Human breast tumor cells; (2.5+/-0.9, 0.5+/-1)

## O=[N+]([O-])c1ccc(NN=C(c2ccc(O)cc2)c2ccc(O)cc2)c([N+](=O)[O-])c1 [SIVIFENE]
[1]
  IC50: 5.4 mg/L (≈ 13.7 µM)
MDA-MB-435
  IC50: 2.1 mg/L (≈ 5.33 µM)
[2]
  IC50: 4 mg/L (≈ 10.1 µM)
[3]
  IC50: 12.6 mg/L (≈ 32 µM)
[4]
  IC50: > 10 mg/L
[5]
  IC50: > 10 mg/L
Colon carcinoma cell
  IC50: 15.2 mg/L (≈ 38.5 µM)
Homo sapiens [6]
  IC50: 12.3 mg/L (≈ 31.2 µM)
Homo sapiens [7]
  IC50: 4.9 mg/L (≈ 12.4 µM)
Melanoma tumor cell line
  IC50: 7 mg/L (≈ 17.8 µM)
[8]
  IC50: 9.1 mg/L (≈ 23.1 µM)
[9]
  IC50: 1 mg/L (≈ 2.54 µM)
[10]
  IC50: 3.5 mg/L (≈ 8.88 µM)
